Bioassay records: PubChem, Broad Institute
Shown are actives, neighbours in structure and some others; about 2.5% of the full set was active somewhere.
FGF22 binding: shifts melting point of recombinant human FGF22; Q9HCT0; recombinant FGF22 thermal shift, SYPRO orange fluorescence; percent of sucrose octasulfate shift, DMSO zero; activity (Tm shift, normalised), % at 9.99 µM; actives 1.5% (n = 340,000); AID 651658;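 active = mean Tm shift, scaled 0 neutral to 100 positive control, at about 1.3% or above, every replicate too, limit read from the data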
Target sequence (Q9HCT0 whole entry, looked up): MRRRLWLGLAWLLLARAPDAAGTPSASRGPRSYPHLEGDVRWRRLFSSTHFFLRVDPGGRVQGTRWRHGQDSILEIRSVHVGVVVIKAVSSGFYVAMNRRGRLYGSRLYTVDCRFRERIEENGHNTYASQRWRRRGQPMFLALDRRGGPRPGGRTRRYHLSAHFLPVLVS
miR-122 sensor: inhibitors of miR-122 in Huh7 cells; actives 0.3% (n = 340,000); Huh7 miR-122 Renilla luciferase sensor, 48 h; neutral wells = 0, positive control = 100; activation (reporter increase), % at 12.5 µM; AID 602342;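 active = mean replicate activation score at least 90 and every replicate individually at or above 90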;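 note: higher luciferase means less miR-122 activity so hits act as miR-122 inhibitors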
S100A4 MyoIIA: blocks human S100A4 binding to myosin IIA peptide; P26447; inhibition, % at 10.7 µM; S100A4/TAMRA-MyoIIA peptide fluorescence polarization; actives 0.14% (n = 360,000); AID 652163;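 active = mean inhibition of at least 70% across replicates, with every replicate also reaching that level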
Target sequence (P26447 whole entry, looked up): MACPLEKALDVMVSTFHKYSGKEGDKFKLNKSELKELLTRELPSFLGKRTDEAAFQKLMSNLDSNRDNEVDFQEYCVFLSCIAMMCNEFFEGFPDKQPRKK
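Test system: S100A4 monomer protein. Medium: HEPES buffer with Ca2+, pH 7.2. Reagent: fluorescent myosin IIA peptide, 5 nM. Compound dosing: single-point compound testing. Timing: 5 min between mix addition and reading. Benchmarks: DMSO neutral and TFP positive wells.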
SIRT5 block: sirtuin-5 (human) deacylase inhibition; inhibition, % at 15 µM; actives 1.1% (n = 330,000); Purified SirT5, succinyl-peptide AMC, trypsin-coupled fluorescence; Q9NXA8; in the data active = inhibition above about 15%
Target sequence (Q9NXA8 whole entry, looked up): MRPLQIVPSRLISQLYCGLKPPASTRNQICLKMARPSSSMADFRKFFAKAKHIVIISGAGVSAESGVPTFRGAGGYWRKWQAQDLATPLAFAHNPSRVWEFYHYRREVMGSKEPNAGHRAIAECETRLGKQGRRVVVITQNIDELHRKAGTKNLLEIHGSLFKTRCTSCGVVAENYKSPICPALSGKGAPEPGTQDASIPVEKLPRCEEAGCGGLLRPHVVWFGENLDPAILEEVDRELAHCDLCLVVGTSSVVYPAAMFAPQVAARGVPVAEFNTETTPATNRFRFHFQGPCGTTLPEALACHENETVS
E-sel inducer: E-selectin induction on HUVECs; HUVEC E-selectin immunofluorescence imaging; normalized: neutral wells 0, TNF-alpha wells 100; activation, % at 7.58 µM; actives 0.37% (n = 260,000); AID 686992;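 active = mean E-selectin-positive cell signal at least 10% of the positive control, reached in at least 60% of replicates, without over 20% cell loss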
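Assay system: HUVEC, human umbilical vein endothelial cells / Amount: 3,000 HUVEC/well / Controls: TNF-alpha positive control, DMSO neutral control / Compound dosing: single concentration / Medium: EGM-2 over gelatin coat / Evaluation: percent E-selectin-positive cells / Signal: immunofluorescence imaging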
Starred values were filed as active, the others as inactive; ! = repeats disagree; [ ] = remark or other dose.

Cc1noc(C)c1S(=O)(=O)Nc1ccc2c(c1)C(=O)N([C@H](C)CO)C[C@H](C)[C@H](CN(C)C)OCCCC[C@H](C)O2 was read as miR-122 sensor 5[16.7 µM], S100A4 MyoIIA 7, SIRT5 block -2 and E-sel inducer 0.
C[C@@H]1CN([C@H](C)CO)C(=O)c2cccc(NC(=O)Nc3ccc(C(F)(F)F)cc3)c2O[C@H]1CN(C)Cc1ccncc1 was read as FGF22 binding 0, miR-122 sensor -4[16.7 µM], S100A4 MyoIIA 2, SIRT5 block -2 and E-sel inducer -10.
Screening C[C@@H]1CN([C@H](C)CO)C(=O)Cc2cc(NC(=O)C3CC3)ccc2O[C@@H]1CN(C)Cc1ccc2c(c1)OCO2 returned FGF22 binding 0, miR-122 sensor -10[16.7 µM], S100A4 MyoIIA -2, SIRT5 block -17 and E-sel inducer 29*.
`CNC[C@@H]1Oc2ccc(NS(C)(=O)=O)cc2C(=O)N([C@@H](C)CO)C[C@@H]1C` gave miR-122 sensor -2[16.7 µM] and E-sel inducer 33*.
Screening COc1ccc(NC(=O)N(C)C[C@@H]2Oc3c(NS(=O)(=O)c4ccc(OC)cc4)cccc3C(=O)N([C@@H](C)CO)C[C@@H]2C)cc1 returned FGF22 binding -1, miR-122 sensor 2[16.7 µM], S100A4 MyoIIA 0, SIRT5 block 1 and E-sel inducer 0.
Cc1cccc(-c2nn(-c3ccccc3)cc2C(=O)Nc2cccc(S(=O)(=O)NC3=NCCC3)c2)c1 was read as FGF22 binding 0, miR-122 sensor 152*, S100A4 MyoIIA -4 and SIRT5 block -1.
For COc1ccc(C)cc1NC(=O)C(NCC(O)c1ccccc1)c1ccccc1 (centres undefined) the results were FGF22 binding 0, miR-122 sensor 3, S100A4 MyoIIA 8, SIRT5 block -1 and E-sel inducer 52*.
For CCc1ccccc1-n1c(SCC(=O)N2CCCC2)nc2[nH]ncc2c1=O the results were FGF22 binding 44*, miR-122 sensor -2, S100A4 MyoIIA -2, SIRT5 block -4 and E-sel inducer 0.
`CC(=O)c1cnc2scnn2c1=O` gave FGF22 binding 43*, miR-122 sensor -6, S100A4 MyoIIA -3, SIRT5 block -3 and E-sel inducer 0.
For CCCC(=O)NC(=S)Nc1cccc(C(C)=O)c1 the results were miR-122 sensor 7.
Cc1ccc(S(=O)(=O)N(C)C[C@H]2Oc3c(NC(=O)Nc4c(C)noc4C)cccc3C(=O)N([C@@H](C)CO)C[C@H]2C)cc1 was read as FGF22 binding 0, miR-122 sensor 3[16.7 µM], S100A4 MyoIIA 5, SIRT5 block 0 and E-sel inducer 0.
`COc1cccc(C2=NN(C(=O)c3ccc(C)o3)C(O)(C(F)(F)F)C2)c1` (centres undefined) gave FGF22 binding 43*, S100A4 MyoIIA 11, SIRT5 block -2 and E-sel inducer -1.
Screening C[C@H]1CN([C@@H](C)CO)C(=O)Cc2cc(NS(C)(=O)=O)ccc2O[C@@H]1CN(C)S(=O)(=O)c1ccc(F)cc1 returned FGF22 binding 0, miR-122 sensor -5[16.7 µM], S100A4 MyoIIA -31 and E-sel inducer 7.
Screening CCN1C(=O)/C(=C/C=C2/Sc3ccc4ccccc4c3N2CCO)SC1=S returned FGF22 binding 0, miR-122 sensor -14, S100A4 MyoIIA -47 and E-sel inducer 34*.
CCCCN1C(=O)C(CC(=O)NCC2CCCCC2)CC(C(=O)N(CC)CC)=C1C (centres undefined) was read as FGF22 binding 0, miR-122 sensor -4, S100A4 MyoIIA -15, SIRT5 block 17* and E-sel inducer 0.
CCSC1=C(C#N)C(c2ccc(C)s2)CC(=O)N1 (centres undefined) was read as FGF22 binding 0, miR-122 sensor 4, S100A4 MyoIIA 2 and SIRT5 block 16*.
`O=C(NCc1ccc(F)cc1)[C@H]1[C@H](CO)[C@H]2Cn3c(cccc3=O)[C@H]2N1Cc1ccccn1` gave FGF22 binding 0, miR-122 sensor 2[16.7 µM], S100A4 MyoIIA 7, SIRT5 block 3 and E-sel inducer 0.
For COc1cc(S(=O)(=O)NC2CCCC2)c(OC)cc1C the results were FGF22 binding 0, miR-122 sensor inconclusive, S100A4 MyoIIA -2, SIRT5 block 0 and E-sel inducer 0.
Screening Cc1ccc(S(=O)(=O)Nc2ccc3c(c2)C(=O)N([C@H](C)CO)C[C@@H](C)[C@@H](CN(C)Cc2ccc(C(F)(F)F)cc2)OCCCC[C@H](C)O3)cc1 returned FGF22 binding -1, miR-122 sensor -3[16.7 µM], S100A4 MyoIIA 5 and SIRT5 block 20*.
For CNC(=O)c1ccsc1NC(=O)CCS(=O)(=O)c1ccccc1 the results were FGF22 binding 43*, S100A4 MyoIIA -1 and SIRT5 block 1.
For C[C@@H]1CN([C@@H](C)CO)C(=O)c2cc(C#C[C@@H](C)O)cnc2O[C@@H]1CN(C)C(=O)c1ccccc1 the results were FGF22 binding 0, miR-122 sensor -7[16.7 µM], S100A4 MyoIIA -28, SIRT5 block -1 and E-sel inducer 0.
O=C(C[C@H]1CC[C@@H]2[C@H](COC[C@@H](O)CN2C(=O)Nc2ccc(F)cc2)O1)NCCc1ccccc1 was read as FGF22 binding -1, miR-122 sensor 0[16.7 µM], S100A4 MyoIIA 106*, SIRT5 block 9 and E-sel inducer 0.
`CCc1ccc(NC(=S)N(CCCN2CCOCC2)Cc2ccccn2)cc1` gave miR-122 sensor -5 and E-sel inducer 2.
Screening COc1ccc(C2=NN(C(=O)CCC(=O)O)C(c3ccccc3OC)C2)cc1 (centres undefined) returned FGF22 binding 0, miR-122 sensor 5, S100A4 MyoIIA 0, SIRT5 block -23 and E-sel inducer inconclusive.
CSc1ccccc1C(=O)C1CCCN(C(=O)c2cc(C(C)C)no2)C1 (centres undefined) was read as FGF22 binding 0, miR-122 sensor -1, S100A4 MyoIIA 3, SIRT5 block 2 and E-sel inducer 1.
For CC(Oc1ccc(Cl)cc1Cl)c1ccnc2nc(N3CCOCC3)nn12 (centres undefined) the results were FGF22 binding 0, miR-122 sensor 0, S100A4 MyoIIA -8 and SIRT5 block 5.
`CNC(=O)C[C@@H]1CC[C@@H]2[C@@H](COc3ccc(NC(=O)Nc4cccc(F)c4)cc3C(=O)N2C)O1` gave FGF22 binding 0, miR-122 sensor -12[16.7 µM] and E-sel inducer 0.
Screening COc1cccc(S(=O)(=O)N2C[C@@H]3N[C@H](C2)C3c2ccc(-c3ccccc3OC)cc2)c1 (some centres undefined) returned S100A4 MyoIIA 4, SIRT5 block 9 and E-sel inducer 0.
Screening C[C@@H]1CN([C@@H](C)CO)C(=O)Cc2cc(NS(=O)(=O)c3ccc(F)cc3)ccc2O[C@@H]1CN(C)S(=O)(=O)c1ccc(F)cc1 returned FGF22 binding -1, miR-122 sensor 26[16.7 µM], S100A4 MyoIIA -3, SIRT5 block 4 and E-sel inducer 0.
